Measurements as given in ChEMBL document CHEMBL1821619 (Bioorg Med Chem Lett, 2011).

What was measured:
[1] = target: CYP2D6 (Homo sapiens, UniProt P10635); experiment: Inhibition of CYP2D6 at 1 uM; type: ADME
How it was run: (§1)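 Compounds were incubated at 37 ± 0.5 °C with agitation with human recombinant CYP isoforms, isoform-selective fluorescent substrates and an NADPH-generating system.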

[2] = target: Histamine H3 receptor (Homo sapiens, UniProt Q9Y5N1); experiment: Displacement of [125I]Iodoproxyfan from recombinant human histamine H3 receptor expressed in HEK293 cells after 60 mins; type: cell-based
[3] = system: Mus musculus; experiment: Inverse agonist activity at histamine H3 receptor in po dosed Swiss mouse assessed as brain N-tele-methylhistamine level measured after 90 mins by enzyme immunoassay; type: functional; conditions: 1.5 h
How it was run: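 Compounds were given orally to at least 6 male Swiss mice per dose. Brain N-tele-methylhistamine was measured by enzyme immunoassay 90 min after dosing. Intrinsic activity was scaled to ciproxifan as the reference full inverse agonist. ED50 is given as mean ± SEM.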

[4] = target: T1, hERG (KCNH2) (Homo sapiens, UniProt Q12809); experiment: Inhibition of human ERG expressed in HEK293 cells at 1 uM by patch clamp assay; type: cell-based; conditions: HEK293 cells expressing human ERG
[5] = target: CYP3A4 (Homo sapiens, UniProt P08684); experiment: Inhibition of CYP3A4 at 1 uM; type: ADME; how it was run: as §1
[6] = target: CYP2C9 (Homo sapiens, UniProt P11712); experiment: Inhibition of CYP2C9 at 1 uM; type: ADME; how it was run: as §1
[7] = target: Histamine H3 receptor (Mus musculus, UniProt P58406); experiment: Displacement of [125I]Iodoproxyfan from mouse brain cortex histamine H3 receptor after 60 mins; type: tissue-based
How it was run: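 Competition binding used [125I]-iodoproxyfan against human recombinant H3R and native mouse brain cortex H3R. Ki values are means of at least two experiments run in duplicate or triplicate, reported as mean ± SEM.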

[8] = target: Cytochrome P450 2C9 (Homo sapiens, UniProt P11712); experiment: Inhibition of CYP2C9; type: ADME; how it was run: as §1
[9] = target: Cytochrome P450 2D6 (Homo sapiens, UniProt P10635); experiment: Inhibition of CYP2D6; type: ADME; how it was run: as §1
[10] = target: T1, hERG (KCNH2); experiment: Inhibition of human ERG expressed in HEK293 cells at 10 uM by patch clamp assay; type: cell-based; conditions: HEK293 cells expressing human ERG
[11] = Tmax in Swiss mouse plasma at 10 mg/kg, po by LC-MS/MS; type: ADME, organism-based; set-up: dose 10 mg/kg, route oral
[12] = Tmax in Swiss mouse brain at 10 mg/kg, po by LC-MS/MS; type: ADME, organism-based; set-up: dose 10 mg/kg, route oral
[13] = AUC (0 to 3 hrs) in Swiss mouse plasma at 10 mg/kg, po by LC-MS/MS; type: ADME, organism-based; set-up: time < 3 hr, dose 10 mg/kg, route oral
[14] = AUC (0 to 3 hrs) in Swiss mouse brain at 10 mg/kg, po by LC-MS/MS; type: ADME, organism-based; set-up: time < 3 hr, dose 10 mg/kg, route oral
[15] = target: Cytochrome P450 3A4 (Homo sapiens, UniProt P08684); experiment: Inhibition of CYP3A4; type: ADME; how it was run: as §1
[16] = system: Liver microsomes; experiment: Metabolic stability in human liver microsomes at 100 nM upto 250 mins by LC-MS/MS; type: ADME, Microsome; conditions: 0.1 µM
How it was run: (§2)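 Compound at 100 nM was incubated with pooled human or mouse liver microsomes (0.5 mg/mL protein) plus NADP. Remaining compound was followed over time by LC-MS/MS.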

[17] = Ratio of AUC (0 to 8 hrs) in Swiss mouse brain to AUC (0 to 8 hrs) in Swiss mouse plasma at 10 mg/kg, po by LC-MS/MS; type: ADME, organism-based; set-up: dose 10 mg/kg, route oral; conditions: brain and plasma, read-out: Ratio AUC
How it was run: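 Male Swiss mice given single 10 mg/kg oral dose; plasma and brain tissue sampled over 0–8 h and drug quantified by LC-MS/MS; AUC0-8h computed for each matrix, ratio brain to plasma; mean ± SEM of 3 mice.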

[18] = AUC (0 to 8 hrs) in Swiss mouse brain at 10 mg/kg, po by LC-MS/MS; type: ADME, organism-based; set-up: time < 8 hr, dose 10 mg/kg, route oral
How it was run: (§3)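 Male Swiss mice received a single 10 mg/kg oral dose. Compound was quantified in plasma and brain tissue by LC-MS/MS over 8 h, and AUC0-8h was derived. Data are mean ± SEM of 3 mice.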

[19] = system: Liver; experiment: Metabolic stability in mouse liver microsomes at 100 nM upto 250 mins by LC-MS/MS; type: ADME, Microsome; conditions: 0.1 µM; how it was run: as §2
[20] = AUC (0 to 8 hrs) in Swiss mouse plasma at 10 mg/kg, po by LC-MS/MS; type: ADME, organism-based; set-up: time < 8 hr, dose 10 mg/kg, route oral; how it was run: as §3

T1 sequence (Q12809 whole entry): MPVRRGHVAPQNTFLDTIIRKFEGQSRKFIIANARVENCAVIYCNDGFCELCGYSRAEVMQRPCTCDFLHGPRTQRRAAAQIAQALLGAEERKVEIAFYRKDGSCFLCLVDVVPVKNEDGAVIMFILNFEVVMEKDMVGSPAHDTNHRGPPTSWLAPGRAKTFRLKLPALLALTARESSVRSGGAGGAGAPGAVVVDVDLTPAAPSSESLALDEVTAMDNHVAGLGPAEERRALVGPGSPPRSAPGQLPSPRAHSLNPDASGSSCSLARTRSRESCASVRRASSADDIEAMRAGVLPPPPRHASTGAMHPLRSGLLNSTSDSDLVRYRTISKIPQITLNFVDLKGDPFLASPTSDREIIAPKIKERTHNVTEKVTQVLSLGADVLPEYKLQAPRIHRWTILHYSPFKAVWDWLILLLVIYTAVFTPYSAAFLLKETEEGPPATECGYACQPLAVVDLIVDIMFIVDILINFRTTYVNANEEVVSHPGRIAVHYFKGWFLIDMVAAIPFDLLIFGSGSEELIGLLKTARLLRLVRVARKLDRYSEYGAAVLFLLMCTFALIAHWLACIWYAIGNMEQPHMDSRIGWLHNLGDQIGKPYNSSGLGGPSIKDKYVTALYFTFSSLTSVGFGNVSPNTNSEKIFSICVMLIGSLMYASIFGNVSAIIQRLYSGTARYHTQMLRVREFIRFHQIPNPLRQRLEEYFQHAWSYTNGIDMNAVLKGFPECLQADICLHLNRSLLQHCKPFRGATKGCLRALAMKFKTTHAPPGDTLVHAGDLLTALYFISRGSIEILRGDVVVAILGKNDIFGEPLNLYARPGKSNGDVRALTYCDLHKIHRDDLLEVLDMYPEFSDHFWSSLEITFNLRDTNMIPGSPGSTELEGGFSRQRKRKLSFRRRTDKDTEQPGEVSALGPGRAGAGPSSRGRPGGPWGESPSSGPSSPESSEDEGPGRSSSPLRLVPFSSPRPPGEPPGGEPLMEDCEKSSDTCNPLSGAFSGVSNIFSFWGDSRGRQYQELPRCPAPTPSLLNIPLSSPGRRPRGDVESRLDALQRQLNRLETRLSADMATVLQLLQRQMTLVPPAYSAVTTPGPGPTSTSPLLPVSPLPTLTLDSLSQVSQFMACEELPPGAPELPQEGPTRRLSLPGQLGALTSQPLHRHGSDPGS
Sequence of Cytochrome P450 2D6 (P10635 whole entry): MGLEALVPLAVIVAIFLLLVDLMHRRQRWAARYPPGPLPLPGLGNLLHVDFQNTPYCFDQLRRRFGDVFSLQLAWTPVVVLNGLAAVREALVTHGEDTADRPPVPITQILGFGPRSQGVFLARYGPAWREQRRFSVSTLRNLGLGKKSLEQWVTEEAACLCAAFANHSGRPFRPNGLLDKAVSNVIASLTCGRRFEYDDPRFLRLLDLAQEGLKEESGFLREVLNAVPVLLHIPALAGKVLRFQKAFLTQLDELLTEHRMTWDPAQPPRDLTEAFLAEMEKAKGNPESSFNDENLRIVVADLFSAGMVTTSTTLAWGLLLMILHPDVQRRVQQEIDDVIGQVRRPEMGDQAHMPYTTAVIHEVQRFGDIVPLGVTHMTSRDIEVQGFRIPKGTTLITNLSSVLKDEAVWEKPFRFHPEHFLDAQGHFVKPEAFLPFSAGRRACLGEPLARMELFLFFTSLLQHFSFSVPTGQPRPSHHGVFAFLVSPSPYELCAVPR
Sequence of CYP2D6 (P10635 whole entry, canonical isoform): as the sequence (P10635 whole entry) above
Sequence of Histamine H3 receptor (Homo sapiens, UniProt Q9Y5N1) (Q9Y5N1 whole entry): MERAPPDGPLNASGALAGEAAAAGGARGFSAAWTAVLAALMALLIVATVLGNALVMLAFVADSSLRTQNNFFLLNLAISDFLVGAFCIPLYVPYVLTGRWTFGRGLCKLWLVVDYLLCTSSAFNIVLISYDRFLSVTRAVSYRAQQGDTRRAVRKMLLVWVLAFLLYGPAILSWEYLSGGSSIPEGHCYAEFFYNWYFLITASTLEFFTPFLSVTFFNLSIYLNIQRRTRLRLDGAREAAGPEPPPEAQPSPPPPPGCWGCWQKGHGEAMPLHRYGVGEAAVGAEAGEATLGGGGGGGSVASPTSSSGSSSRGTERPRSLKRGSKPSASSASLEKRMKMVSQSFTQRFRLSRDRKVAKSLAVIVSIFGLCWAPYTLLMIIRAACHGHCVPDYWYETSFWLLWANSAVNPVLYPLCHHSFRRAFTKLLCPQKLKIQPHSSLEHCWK
Sequence of Cytochrome P450 2C9 (P11712 whole entry): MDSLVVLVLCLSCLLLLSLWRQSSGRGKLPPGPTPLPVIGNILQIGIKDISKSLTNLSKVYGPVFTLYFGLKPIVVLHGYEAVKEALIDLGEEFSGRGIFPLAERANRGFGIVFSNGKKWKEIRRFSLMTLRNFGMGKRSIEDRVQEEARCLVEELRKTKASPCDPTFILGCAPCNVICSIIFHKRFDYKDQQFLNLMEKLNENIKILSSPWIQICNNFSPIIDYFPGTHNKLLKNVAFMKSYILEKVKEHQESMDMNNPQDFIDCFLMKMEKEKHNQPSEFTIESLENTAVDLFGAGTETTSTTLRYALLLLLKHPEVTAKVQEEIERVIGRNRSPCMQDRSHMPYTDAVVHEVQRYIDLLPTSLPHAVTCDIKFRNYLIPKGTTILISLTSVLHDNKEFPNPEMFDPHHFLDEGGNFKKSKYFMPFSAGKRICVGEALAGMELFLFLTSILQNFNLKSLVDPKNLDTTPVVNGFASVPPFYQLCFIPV
Sequence of CYP2C9 (P11712 whole entry): as above
Sequence of Histamine H3 receptor (Mus musculus, UniProt P58406) (P58406 whole entry): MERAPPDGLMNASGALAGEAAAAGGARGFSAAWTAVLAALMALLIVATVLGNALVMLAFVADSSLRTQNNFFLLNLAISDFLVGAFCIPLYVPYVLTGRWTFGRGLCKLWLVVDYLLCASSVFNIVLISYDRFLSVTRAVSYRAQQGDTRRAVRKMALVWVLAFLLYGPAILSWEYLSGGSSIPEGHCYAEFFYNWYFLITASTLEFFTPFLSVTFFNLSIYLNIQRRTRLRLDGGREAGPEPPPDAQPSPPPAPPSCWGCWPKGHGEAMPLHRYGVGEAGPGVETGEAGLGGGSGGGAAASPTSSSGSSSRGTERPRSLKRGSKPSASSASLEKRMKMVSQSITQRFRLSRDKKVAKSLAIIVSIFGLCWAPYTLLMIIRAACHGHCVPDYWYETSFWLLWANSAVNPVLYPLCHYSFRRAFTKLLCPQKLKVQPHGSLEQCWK
Sequence of CYP3A4 (P08684 whole entry): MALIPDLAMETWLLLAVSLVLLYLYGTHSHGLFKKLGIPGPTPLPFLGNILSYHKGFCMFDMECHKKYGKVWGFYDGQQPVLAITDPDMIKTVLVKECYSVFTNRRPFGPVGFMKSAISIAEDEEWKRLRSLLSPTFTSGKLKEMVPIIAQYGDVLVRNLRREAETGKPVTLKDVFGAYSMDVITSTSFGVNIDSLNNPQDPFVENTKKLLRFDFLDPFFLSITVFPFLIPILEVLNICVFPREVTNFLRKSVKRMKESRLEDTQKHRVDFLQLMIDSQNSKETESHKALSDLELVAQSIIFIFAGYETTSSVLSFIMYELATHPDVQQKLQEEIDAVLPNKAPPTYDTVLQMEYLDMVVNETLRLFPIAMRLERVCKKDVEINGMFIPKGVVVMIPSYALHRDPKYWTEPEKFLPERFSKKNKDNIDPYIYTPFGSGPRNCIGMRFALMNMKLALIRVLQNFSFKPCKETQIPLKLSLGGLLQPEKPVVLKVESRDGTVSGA
Sequence of Cytochrome P450 3A4 (P08684 whole entry): as above

SMILES | inhibition at 1 µM [1] [%] | Ki [2] [nM] | inhibition at 1 µM [5] [%] | inhibition at 1 µM [6] [%] | Ki [7] [nM] | IC50 [8] [nM] | further results
c1cc([C@H]2CC[C@H](N3CCCCC3)CC2)ccc1OCCCN1CCCCC1 | 1.4 | 0.64 | 5.2 | 33.5 | 1 | – | ED50 [3]: 4.2 mg/kg; inhibition at 1 µM [4]: 42%
c1ccc2c(c1)CN([C@H]1CC[C@H](c3ccc(OCCCN4CCCCC4)cc3)CC1)C2 | 21.9 | 0.17 | 8.9 | 25.1 | 1.4 | – | –
CN1CCN([C@H]2CC[C@@H](c3ccc(OCCCN4CCCCC4)cc3)CC2)CC1 | – | 0.92 | – | – | – | – | –
c1cc([C@H]2CC[C@H](N3CCCC3)CC2)ccc1OCCCN1CCCCC1 | – | 0.25 | – | – | 0.33 | 15300 | ED50 [3]: 3 mg/kg; inhibition at 1 µM [4]: 14%; IC50 [9]: > 100000 nM; inhibition at 10 µM [10]: 22%
c1cc(OCCCN2CCCCC2)ccc1CN1CCCCC1 [JNJ-5207852] | – | – | – | – | – | – | Tmax [11]: 0.5 h; Tmax [12]: 3 h; AUC(0-t) at 3 h [13]: 1040 ng·h/mL; AUC(0-t) at 3 h [14]: 1100 ng·h/mL
OC1CCN([C@H]2CC[C@H](c3ccc(OCCCN4CCCCC4)cc3)CC2)CC1 | 15.7 | 0.57 | 3.3 | 3.4 | – | – | –
CN1CCN([C@H]2CC[C@H](c3ccc(OCCCN4CCCCC4)cc3)CC2)CC1 | 3.4 | 0.32 | 20.9 | 3.4 | 2.3 | – | –
OC1CCN([C@H]2CC[C@@H](c3ccc(OCCCN4CCCCC4)cc3)CC2)CC1 | – | 0.92 | – | – | – | – | –
CN([C@H]1CC[C@H](c2ccc(OCCCN3CCCCC3)cc2)CC1)S(=O)(=O)c1ccccc1 | – | 5.5 | – | – | – | – | –
c1cc([C@H]2CC[C@@H](N3CCOCC3)CC2)ccc1OCCCN1CCCCC1 | – | 0.67 | – | – | – | – | –
c1ccc2c(c1)CN([C@H]1CC[C@@H](c3ccc(OCCCN4CCCCC4)cc3)CC1)C2 | – | 0.41 | – | – | – | – | –
c1cc([C@H]2CC[C@@H](N3CCCC3)CC2)ccc1OCCCN1CCCCC1 | – | 0.33 | – | – | 1 | 22300 | inhibition at 1 µM [4]: 11%; IC50 [9]: > 100000 nM; IC50 [15]: 41700 nM; inhibition at 10 µM [10]: 15%
c1cc([C@H]2CC[C@H](N3CCOCC3)CC2)ccc1OCCCN1CCCCC1 | – | 0.41 | – | – | 1.6 | 44000 | Stability [16]: Stable; Kp [17]: 7.4; AUC(0-t) at 8 h [18]: 15600 ng·h/mL; Stability [19]: Stable; AUC(0-t) at 8 h [20]: 2110 ng·h/mL; ED50 [3]: 1.3 mg/kg; IC50 [9]: > 100000 nM; IC50 [15]: 66200 nM; inhibition at 10 µM [10]: 34%

Now from value to compound, other results behind:

inhibition at 1 µM [1] [%] | Ki [2] [nM] | inhibition at 1 µM [5] [%] | inhibition at 1 µM [6] [%] | Ki [7] [nM] | IC50 [8] [nM] | SMILES | further results
– | 3.2 | – | – | – | – | CN[C@H]1CC[C@H](c2ccc(OCCCN3CCCCC3)cc2)CC1 | –
-8.9 | 0.64 | 26.6 | 54.7 | – | 1000 | CCCCN[C@H]1CC[C@H](c2ccc(OCCCN3CCCCC3)cc2)CC1 | –
– | 0.34 | – | – | – | – | c1cc([C@H]2CC[C@@H](N3CCC3)CC2)ccc1OCCCN1CCCCC1 | –
0.8 | 0.25 | 4.2 | -12.1 | 1.6 | – | c1cc([C@H]2CC[C@H](N3CCC3)CC2)ccc1OCCCN1CCCCC1 | ED50 [3]: 2.8 mg/kg; inhibition at 10 µM [10]: 41%
– | – | – | – | 0.52 | 40700 | CN(C)[C@H]1CC[C@H](c2ccc(OCCCN3CCCCC3)cc2)CC1 | ED50 [3]: 3.7 mg/kg; IC50 [9]: > 100000 nM; IC50 [15]: 42600 nM
-7.8 | 0.56 | 26.1 | 52.9 | – | – | CC1CCN([C@H]2CC[C@@H](c3ccc(OCCCN4CCCCC4)cc3)CC2)CC1 | –
3.8 | 1.7 | 4.1 | 21.4 | – | – | O=C1CCC(c2ccc(OCCCN3CCCCC3)cc2)CC1 | –
– | 0.29 | – | – | – | – | c1ccc(CN[C@H]2CC[C@@H](c3ccc(OCCCN4CCCCC4)cc3)CC2)cc1 | –
2.9 | 0.53 | 25.4 | 53.9 | – | 1000 | CCCCN[C@H]1CC[C@@H](c2ccc(OCCCN3CCCCC3)cc2)CC1 | –
– | – | – | – | 0.28 | 11300 | CN(C)[C@H]1CC[C@@H](c2ccc(OCCCN3CCCCC3)cc2)CC1 | ED50 [3]: 3.7 mg/kg; IC50 [9]: > 100000 nM; IC50 [15]: 50000 nM
20 | 0.26 | 39.9 | 47.8 | 2.1 | 1000 | c1ccc(CN[C@H]2CC[C@H](c3ccc(OCCCN4CCCCC4)cc3)CC2)cc1 | –
